Source: PubChem
M1 antag: blocks the rat M1 muscarinic receptor response to acetylcholine. P08482. CHO-M1 cells, Fluo-4 calcium, ACh EC80 antagonist mode; stronger effect = lower value. B-score at 10 µM. hit rate 3.4% among 64,000;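 active = calcium fluorescence response, raw or row-and-column corrected B-score, differing from the plate sample mean either way at a set confidence level, mostly lower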
S1P3 ag: activates the human S1P3 receptor. S1P3 NFAT-BLA reporter cells, agonism, FRET ratio; relative to 1 µM S1P, basal subtracted. AID 373. hit rate 0.1% among 60,000. activation, % at 4.5 µM;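 active = activation above the screen-wide mean plus 3 SD, cut at about 4.5% in these data, passing the limit was not always enough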
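Assay system: stable CHO line with human S1P3, Gα16, NFAT-BLA reporter; Detection: FRET β-lactamase substrate fluorescence, excitation 405 nm, 460/535 nm emission ratio, background-subtracted; Read-out: percent activation versus median 1 µM S1P response, basal-subtracted, per plate; Incubation: cells plated overnight, compound 4 h 37 °C, substrate 2 h RT.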
M1 ag: M1 muscarinic receptor agonism | CHO-M1 cells, Fluo-4 calcium fluorescence, agonist mode; stronger effect = higher value | B-score at 10 µM | hit rate 3% among 64,000 | AID 626;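 active = fluorescence rise, raw or as B-score row- and column-corrected plate score, outside the 99.7% band of its plate's samples, either direction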
D1 mod: allosteric modulators of human D1 dopamine receptor; P21728; HEK293 D1, CRE-luciferase, dopamine EC30 potentiation; actives deviate in either direction; B-score at 10 µM; hit rate 5.9% among 58,000; AID 641;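 active = luminescence count or its row- and column-corrected plate score outside the 99.7% band of the plate's sample wells, on either side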
Target sequence (P21728 whole entry, looked up): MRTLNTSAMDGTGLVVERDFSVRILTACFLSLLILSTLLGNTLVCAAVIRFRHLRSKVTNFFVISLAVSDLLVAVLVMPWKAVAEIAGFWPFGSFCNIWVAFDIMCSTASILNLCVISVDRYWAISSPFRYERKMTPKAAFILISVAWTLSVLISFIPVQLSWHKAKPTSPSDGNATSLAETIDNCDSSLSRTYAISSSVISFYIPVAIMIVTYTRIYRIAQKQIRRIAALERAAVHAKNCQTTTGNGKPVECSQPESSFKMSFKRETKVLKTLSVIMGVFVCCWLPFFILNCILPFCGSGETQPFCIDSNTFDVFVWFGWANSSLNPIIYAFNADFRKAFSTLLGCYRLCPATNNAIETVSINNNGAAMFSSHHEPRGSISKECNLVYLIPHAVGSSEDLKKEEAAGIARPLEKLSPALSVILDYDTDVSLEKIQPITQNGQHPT
S1P1 ag-PAM: activates or potentiates agonism at human S1P1 receptor. S1P1 CRE-bla cells, forskolin, beta-lactamase FRET, potentiator mode; S1P1 agonist co-added at EC20, 2 nM; 100% = saturating reference agonist, 0% = basal. activation, % at 9.5 µM. P21453. hit rate 0.57% among 56,000;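 active = activation above a cutoff set at the mean activation of all tested compounds plus 3 SD, cut at about 54% in these data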;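 also: forskolin at 4 µM as EC80 and the EC20 agonist is SEW2871; 100% = SEW2871 at its EC100 plus forskolin at EC80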
M1 ag confirm: rat M1 muscarinic agonism, confirmation. CHO-M1 cells, Fluo-4 calcium fluorescence, agonist mode; actives lie on both sides. hit rate 19% among 1,700. shares compounds with M1 ag. fluorescence change (max-min) at 10 µM;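 active = fluorescence change differs from the solvent-only DMSO control mean at a set confidence level in both duplicate runs; inconclusive = differs from solvent-only control mean in just one of two runs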;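 also: an EC20 dose of acetylcholine follows compound addition during the same imaging run; raw fluorescence intensity difference in instrument units with no normalization to controls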
M4 agonist ctr: counter-screen for M1 agonists: activity at rat M4 receptor; shares compounds with M1 ag; CHO M4/Gqi5 cells, Fluo-4 calcium fluorescence, agonist mode; actives lie on both sides; fluorescence change (max-min) at 10 µM; hit rate 9% among 1,700;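 active = fluorescence change differing from the plate's solvent-only control wells at 99.7% confidence in both duplicates, whether higher or lower; inconclusive = differs from solvent controls in only one of two duplicates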
* = called active by the depositor; ? = inconclusive; · = no result shown. Hits are enriched below; roughly 11% of the tested compounds scored in any of these assays.

SMILES | M1 antag | S1P3 ag | M1 ag | D1 mod | S1P1 ag-PAM | M1 ag confirm | M4 agonist ctr
CN(C)/C=N/c1c(C#N)cnn1-c1ncnc2sc(-c3ccccc3)cc12 | -0.22 | 0 | 0.15 | 1 | -30 | · | ·
CC(C)N(Cc1ccccc1)C(=O)COC(=O)c1ccc2c(c1)OCCO2 | -0.33 | · | -0.31 | 0.76 | · | · | ·
N#Cc1c(NCCO)nc(NCc2ccccc2)c2c1CCN(Cc1ccccc1)C2 | -1.3 | 0 | 3.3* | · | -8 | -3.8 | -4.3
Cn1c(=O)c2c(SCC(=O)N3CCCc4ccccc43)nc(C3CC3)nc2n(C)c1=O | -2.6* | -2 | 3.8* | -0.77 | 12 | -28* | ?
Cc1cc(-c2ccco2)n2c(nc3ccccc32)c1C#N | 0.41 | -1 | -0.0015 | · | -10 | · | ·
CC(=O)C1=C(c2ccccc2)NC(=O)NC1c1ccccc1OCC#N (centres undefined) | 0.49 | -1 | 0.0063 | -0.033 | 18 | · | ·
CCOC(=O)c1cnc(SCC(=O)Nc2nc(C)c(C)s2)nc1N | -0.23 | 0 | 0.016 | 1.1 | -19 | · | ·
CC(=O)N1CCc2cc(S(=O)(=O)CCC(=O)Nc3c(C)n(C)n(-c4ccccc4)c3=O)ccc21 | -0.51 | -1 | 8.6* | -0.53 | -5 | ? | -32
CC(C)OCCCn1c(=NC(=O)c2ccncc2)c(C#N)cc2c(=O)n3ccccc3nc21 | -1.6 | 2 | 25* | 0.34 | -61 | 219* | ?
O=C(Cn1nnc(-c2ccccc2F)n1)Nc1ccc2c(c1)OCO2 | -0.077 | -1 | 5.7* | -0.14 | 1 | ? | -62
CC(C)Oc1ccc(C2C(C(=O)c3ccco3)=C(O)C(=O)N2CCCN(C)C)cc1 (centres undefined) | -0.48 | 0 | 0.095 | 0.026 | -17 | · | ·
Cc1nnc(C)n1/N=C/c1cc(Br)ccc1O | -0.56 | -2 | 8.2* | 1.2 | -18 | 22 | 7.8
CN(C)CCOc1ccccc1Cc1ccccc1 | -6.4* | -2 | 33* | -4.5 | -8 | -3 | -30
CC(C)Cc1nc(C(N)=O)c2[nH]c(=O)n(-c3ccc(F)cc3)c2n1 | 0.077 | 0 | -0.28 | 0.37 | -7 | · | ·
CC(C)C(c1nnnn1Cc1ccccc1)N(Cc1ccco1)Cc1cccs1 (centres undefined) | -1.2 | -2 | 13* | 0.87 | 57 | -11 | -14
CCCCCOc1ccc(NS(C)(=O)=O)cc1 | -0.27 | -1 | 0.36 | -0.54 | 21 | · | ·
NS(=O)(=O)c1ccc(CCNc2ncnc3sccc23)cc1 | 0.47 | -2 | 3.1* | -1.9 | 21 | 0.13 | -15
Cc1nn(Cc2ccc(C(=O)NC(C)(C)C)o2)c(C)c1Br | -1.9 | 0 | 3.9* | -0.59 | 30 | 17 | -15
COc1ccc2c(c1)[nH]c1c(=O)n(CCN3CCCC3)cnc12 | 0.14 | 0 | 2.2* | -0.86 | -11 | ? | -44
COc1ccc(S(=O)(=O)Cc2ccc(C(=O)NCCc3ccc(S(N)(=O)=O)cc3)o2)cc1 | -0.61 | 0 | 3.8* | 0.077 | -13 | ? | -59
COC(=O)CSc1nnc(CNC(=O)c2ccco2)n1-c1ccc(F)cc1 | -0.13 | -1 | 4.4* | -0.07 | -10 | -12 | ?
Cc1cccc(NC(=O)c2oc3ccc(S(=O)(=O)N4CCOCC4)cc3c2C)c1C | -1.3 | 0 | 9.5* | -2.3 | -4 | ? | -32
Cc1ccccc1-n1c(SC/C(O)=C(\C#N)c2nc3ccccc3[nH]2)nnc1-c1ccncc1 | -0.047 | · | 3.9* | 0.76 | · | 4.6 | -4.6
NC(=O)C1CCN(C(=O)c2cc3n(n2)C(C(F)(F)F)CC(c2ccco2)N3)CC1 (centres undefined) | -0.32 | 0 | 0.23 | -0.029 | -25 | · | ·
CCN(CC)CCCNc1cc2n(c(=O)n1)CCc1cc(OC)c(OC)cc1-2 | -0.011 | 0 | -0.58 | 0.2 | -8 | · | ·
SMILES | M1 antag | S1P3 ag | M1 ag | D1 mod | S1P1 ag-PAM | M1 ag confirm | M4 agonist ctr
O=C(Nc1ccc2c(c1)OCO2)N1CCN(c2cccc(C(F)(F)F)c2)CC1 | -2.2 | 14 | 2.9* | · | 31 | ? | ?
O=P(O)(CN1CCCCC1)C1CCCCC1O (centres undefined) | -0.21 | 0 | 0.24 | -0.27 | -3 | · | ·
O=C(CN1CCCCC1)Nc1cccc(-n2cnnn2)c1 | 0.018 | -1 | -0.024 | -0.81 | -7 | · | ·
CCCCNc1cc(C)nc(NCc2ccccc2)n1 | -3.2* | -2 | 6.4* | -4.4 | 100 | -10 | -22
Clc1ccc(COc2ccccn2)c(Cl)c1 | 0.15 | -1 | -0.015 | · | 21 | · | ·
COc1ccc2c(c1OC)C(=O)N1c3ccccc3C(=O)N(c3ccc(F)cc3)C21 (centres undefined) | -1.7 | -8 | 13* | · | -7 | -13 | -27
N#CC1=C(N)NC(SCC(=O)Nc2ccccc2)=C(C#N)C12CCCC2 | -0.31 | · | 2.9* | -0.56 | · | 7.5 | -5.3
COc1cccc2cc(-c3nnc(SCC(=O)NCc4ccccc4)n3C)oc12 | 0.79 | 0 | 0.68 | -0.17 | · | · | ·
COC(=O)c1cc(OC)c(OC)cc1NC(=O)c1oc2ccccc2c1C | 0.32 | -1 | -0.0083 | 0.82 | 17 | · | ·
O=C(Cc1cccs1)NCCn1ccc2ccccc21 | 0.11 | 0 | 0.67 | 0.034 | -1 | · | ·
CCN1CCN(c2nc3c(C)cccn3c(=O)c2/C=C(\C#N)S(=O)(=O)c2ccc(C)cc2)CC1 | -0.53 | -3 | 9.7* | -2.9 | 15 | ? | 40
CCOC(=O)c1cc(NC(=O)N2CCCCC2)c(C)nc1C | 0.25 | · | -0.04 | · | · | · | ·
O=C(NCC1COc2ccccc2O1)C1CCCN(S(=O)(=O)c2cccc3nsnc23)C1 (centres undefined) | -0.13 | -1 | 3.2* | 0.2 | 13 | ? | -62
CCN1CCN(C(=O)c2ccc3c(=O)n(C4CCCC4)c(=S)[nH]c3c2)CC1 | -0.42 | -1 | 1.4* | 0.81 | 4 | -1 | -27
Cn1nc(CC(=O)Nc2ccc3c(c2)OCCO3)c2ccccc2c1=O | -1.6 | -1 | 4.5* | -2.5 | 92* | -0.85 | -2.7
CC(=O)c1cc(C#N)c(SCCC(C)C)nc1C | -0.92 | -1 | 0.43 | 3.3 | -42 | · | ·
Cc1c(S(=O)(=O)N2CCc3ccccc3C2)c(=O)n(C)c(=O)n1C | 0.45 | -1 | 0.11 | 0.6 | 2 | · | ·
